Measured values reported in ChEMBL document CHEMBL1671800, “Synthesis and antimycobacterial properties of N-substituted 6-amino-5-cyanopyrazine-2-carboxamides” (2011).
Converted amounts (≈) assume the structure as drawn. The source made the active and inactive calls. The calls are words filed in the database; no cut-off is given here.

Columns and labels:
[1] = test system: Pichia kudriavzevii; assay: Antifungal activity against Candida krusei E28 after 24 hrs by broth microdilution method; assay type: functional
Outline: (§1)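 Broth microdilution. Compounds in DMSO were diluted twofold in RPMI 1640 with glutamine, buffered to pH 7.0 with MOPS. Final DMSO was at most 2.5% (v/v). Plates were incubated statically, in the dark and humid, at 35 °C and read at 24 and 48 h.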

[2] = test system: Pichia kudriavzevii; assay: Antifungal activity against Candida krusei E28 after 48 hrs by broth microdilution method; assay type: functional; outline: as §1
[3] = test system: Trichophyton mentagrophytes; assay: Antifungal activity against Trichophyton mentagrophytes 445 after 120 hrs by broth microdilution method; assay type: functional
Outline: (§2)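 Trichophyton mentagrophytes was tested by twofold broth microdilution in MOPS-buffered RPMI 1640 with glutamine, pH 7.0, with final DMSO at most 2.5% (v/v). Incubation was static, dark and humid at 35 °C, and plates were read at 72 and 120 h.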

[4] = test system: Trichosporon beigelii; assay: Antifungal activity against Trichosporon beigelii 1188 after 48 hrs by broth microdilution method; assay type: functional; outline: as §1
[5] = test system: Candida albicans; assay: Antifungal activity against Candida albicans ATCC 44859 after 48 hrs by broth microdilution method; assay type: functional; outline: as §1
[6] = test system: Lichtheimia corymbifera; assay: Antifungal activity against Absidia corymbifera 272 after 48 hrs by broth microdilution method; assay type: functional; outline: as §1
[7] = test system: Candida albicans; assay: Antifungal activity against Candida albicans ATCC 44859 after 24 hrs by broth microdilution method; assay type: functional; outline: as §1
[8] = test system: Aspergillus fumigatus; assay: Antifungal activity against Aspergillus fumigatus 231 after 48 hrs by broth microdilution method; assay type: functional; outline: as §1
[9] = test system: Trichophyton mentagrophytes; assay: Antifungal activity against Trichophyton mentagrophytes 445 after 72 hrs by broth microdilution method; assay type: functional; outline: as §2
[10] = test system: Nakaseomyces glabratus; assay: Antifungal activity against Candida glabrata 20/I after 24 hrs by broth microdilution method; assay type: functional; outline: as §1
[11] = test system: Candida tropicalis; assay: Antifungal activity against Candida tropicalis 156 after 48 hrs by broth microdilution method; assay type: functional; outline: as §1
[12] = test system: Aspergillus fumigatus; assay: Antifungal activity against Aspergillus fumigatus 231 after 24 hrs by broth microdilution method; assay type: functional; outline: as §1
[13] = test system: Lichtheimia corymbifera; assay: Antifungal activity against Absidia corymbifera 272 after 24 hrs by broth microdilution method; assay type: functional; outline: as §1
[14] = test system: Nakaseomyces glabratus; assay: Antifungal activity against Candida glabrata 20/I after 48 hrs by broth microdilution method; assay type: functional; outline: as §1
[15] = test system: Trichosporon beigelii; assay: Antifungal activity against Trichosporon beigelii 1188 after 24 hrs by broth microdilution method; assay type: functional; outline: as §1
[16] = test system: Candida tropicalis; assay: Antifungal activity against Candida tropicalis 156 after 24 hrs by broth microdilution method; assay type: functional; outline: as §1
[17] = test system: Mycobacterium avium; assay: Antimycobacterial activity against Mycobacterium avium CNCTC My 80/72 after 14 days by microdilution method; assay type: functional; settings: CNCTC My 80/72, 336 h
Outline: (§3)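 Compounds in DMSO were diluted in Šula's semisynthetic medium, pH 5.5, to final 200–3.125 μg/mL, with DMSO at most 1% (v/v). Mycobacteria were added as a suspension in isotonic saline and grown at 37 °C. MIC was read visually after 14 days as the lowest concentration inhibiting growth.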

[18] = test system: Klebsiella pneumoniae; assay: Antibacterial activity against ESBL-positive Klebsiella pneumoniae J 14368/08 after 24 to 48 hrs by broth microdilution method; assay type: functional, organism-based
[19] = test system: Enterobacter sp.; assay: Antibacterial activity against Enterobacter sp. J 14365/ 08 after 24 to 48 hrs by broth microdilution method; assay type: functional, organism-based
[20] = test system: Staphylococcus aureus; assay: Antibacterial activity against Staphylococcus aureus CCM 4516/08 after 24 to 48 hrs by broth microdilution method; assay type: functional, organism-based
Outline: (§4)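 Strains subcultured on Mueller-Hinton agar at 35 °C and passaged onto MHA before testing. Inoculum suspended in sterile 0.85% saline and adjusted to 0.5 McFarland (1.5×10^8 CFU/mL). Compounds in DMSO (final ≤1% v/v) in Mueller-Hinton broth at pH 7.0, with medium and DMSO-alone controls. Static incubation at 35 °C; MIC taken as 95% growth inhibition versus control at 24 and 48 h.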

[21] = test system: Mycobacterium avium; assay: Antimycobacterial activity against Mycobacterium avium CNCTC My 152/73 after 14 days by microdilution method; assay type: functional; settings: CNCTC My 152/73, 336 h; outline: as §3
[22] = test system: Klebsiella pneumoniae; assay: Antibacterial activity against Klebsiella pneumoniae D11750/08 after 24 to 48 hrs by broth microdilution method; assay type: functional, organism-based
[23] = test system: Mycobacterium kansasii; assay: Antimycobacterial activity against Mycobacterium kansasii CNCTC My 235/80 after 6 days by microdilution method; assay type: functional; settings: CNCTC My 235/80, 144 h
Outline: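 Compounds were dissolved in DMSO and diluted in Šula's semisynthetic medium at pH 5.5, at final concentrations of 200 to 3.125 μg/mL in twofold steps; DMSO stayed ≤1% v/v. The strain was added as a suspension in isotonic saline and incubated at 37 °C. Growth was read visually after 6 days; MIC is the lowest concentration that inhibited growth. Pyrazinamide served as standard.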

[24] = test system: Staphylococcus aureus; assay: Antibacterial activity against methicillin-resistant Staphylococcus aureus H 5996/08 after 24 to 48 hrs by broth microdilution method; assay type: functional, organism-based
Outline: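 Strains were subcultured on Mueller-Hinton agar at 35 °C, and the inoculum was suspended in 0.85% saline to 0.5 McFarland (1.5×10^8 CFU/mL). Microdilution was done in Mueller-Hinton broth, pH 7.0, with final DMSO at most 1% (v/v). MIC, set at 95% growth inhibition versus control, was read after 24 and 48 h of static incubation at 35 °C.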

[25] = test system: Escherichia coli; assay: Antibacterial activity against Escherichia coli CCM 4517 after 24 to 48 hrs by broth microdilution method; assay type: functional, organism-based; outline: as §4
[26] = test system: Staphylococcus epidermidis; assay: Antibacterial activity against Staphylococcus epidermidis H 6966/08 after 24 to 48 hrs by broth microdilution method; assay type: functional, organism-based
[27] = test system: Pseudomonas aeruginosa; assay: Antibacterial activity against Pseudomonas aeruginosa CCM 1961 after 24 to 48 hrs by broth microdilution method; assay type: functional, organism-based; outline: as §4
[28] = test system: Mycobacterium tuberculosis; assay: Antimycobacterial activity against Mycobacterium tuberculosis H37Rv CNCTC My 331/88 after 14 days by microdilution method; assay type: functional; settings: H37Rv CNCTC My 331/88, 336 h; outline: as §3
[29] = Trichophyton mentagrophytes, 445, 120 h
[30] = Trichosporon beigelii, 1188, 48 h
[31] = Lichtheimia corymbifera, 272, 48 h
[32] = Aspergillus fumigatus, 231, 48 h
[33] = Trichophyton mentagrophytes, 445, 72 h
[34] = Aspergillus fumigatus, 231, 24 h
[35] = Lichtheimia corymbifera, 272, 24 h
[36] = Trichosporon beigelii, 1188, 24 h

Row | Compound | MIC [10] | MIC [14] | MIC ([1]; E28, 24 h) | MIC ([2]; E28, 48 h) | MIC [3, 29] | MIC [4, 30] | MIC ([5]; ATCC 44859, 48 h) | MIC [6, 31] | MIC ([7]; ATCC 44859, 24 h) | MIC [8, 32] | MIC [9, 33] | MIC ([11]; Candida tropicalis, 156, 48 h) | MIC [12, 34] | MIC [13, 35] | MIC [15, 36] | MIC ([16]; Candida tropicalis, 156, 24 h) | MIC [17] | Activity [18] | Activity [19] | Activity [20] | also measured
1 | NYSTATIN | 1.95 µM | 1.95 µM |  |  |  |  |  |  |  |  |  |  |  |  |  |  |  |  |  |  | MIC [1]: 1.95 µM; MIC [2]: 3.9 µM; MIC [3]: 7.81 µM; MIC [4]: 1.95 µM; MIC [5]: 1.95 µM; MIC [6]: 31.2 µM; MIC [7]: 0.98 µM; MIC [8]: 3.9 µM; MIC [9]: 3.9 µM; MIC [11]: 3.9 µM; MIC [12]: 1.95 µM; MIC [13]: 15.6 µM; MIC [15]: 1.95 µM; MIC [16]: 1.95 µM
2 | OC(Cn1cncn1)(Cn1cncn1)c1ccc(F)cc1F [FLUCONAZOLE] | 62.5 µM (≈ 19.1 µg/mL) | 250 µM (≈ 76.6 µg/mL) | 125 µM (≈ 38.3 µg/mL) | 250 µM (≈ 76.6 µg/mL) | 125 µM (≈ 38.3 µg/mL) | 500 µM (≈ 153 µg/mL) | 0.24 µM (≈ 0.0735 µg/mL) | > 500 µM | 0.24 µM (≈ 0.0735 µg/mL) | > 500 µM | 7.81 µM (≈ 2.39 µg/mL) | > 500 µM | > 500 µM | > 500 µM | 250 µM (≈ 76.6 µg/mL) | > 500 µM |  |  |  |  | 
3 | N#Cc1ncc(C(N)=O)nc1Cl | > 500 µM | > 500 µM | > 500 µM | > 500 µM | 62.5 µM (≈ 11.4 µg/mL) | > 500 µM | 125 µM (≈ 22.8 µg/mL) | 250 µM (≈ 45.6 µg/mL) | 125 µM (≈ 22.8 µg/mL) | > 500 µM | 62.5 µM (≈ 11.4 µg/mL) | > 500 µM | > 500 µM | 250 µM (≈ 45.6 µg/mL) | > 500 µM | > 500 µM | 25 µg/mL (≈ 137 µM) | inactive | inactive | inactive | MIC [21]: 25 µg/mL (≈ 137 µM); Activity [22]: inactive; MIC [23]: 25 µg/mL (≈ 137 µM); Activity [24]: inactive; Activity [25]: inactive; Activity [26]: inactive; Activity [27]: inactive; MIC [28]: 25 µg/mL (≈ 137 µM)
4 | CCCCCNc1nc(C(N)=O)cnc1C#N | 250 µM (≈ 58.3 µg/mL) | > 250 µM | 62.5 µM (≈ 14.6 µg/mL) | 250 µM (≈ 58.3 µg/mL) | > 250 µM | > 250 µM | > 250 µM | > 250 µM | 250 µM (≈ 58.3 µg/mL) | > 250 µM | > 250 µM | > 250 µM | 250 µM (≈ 58.3 µg/mL) | 125 µM (≈ 29.2 µg/mL) | > 250 µM | > 250 µM | > 200 µg/mL | inactive | inactive | inactive | MIC [21]: > 200 µg/mL; Activity [22]: inactive; MIC [23]: > 200 µg/mL; Activity [24]: inactive; Activity [25]: inactive; Activity [26]: inactive; Activity [27]: inactive; MIC [28]: > 200 µg/mL
